According to ChEMBL document CHEMBL2163312, “Virtual screening identifies novel sulfonamide inhibitors of ecto-5'-nucleotidase” (J Med Chem, 2012):

These compounds were tested against T1, 5'-nucleotidase (Rattus norvegicus, UniProt P21588) (assay: Inhibition of rat recombinant ecto-5'-nucleotidase using [3H]AMP substrate).
T1 sequence (P21588 whole entry): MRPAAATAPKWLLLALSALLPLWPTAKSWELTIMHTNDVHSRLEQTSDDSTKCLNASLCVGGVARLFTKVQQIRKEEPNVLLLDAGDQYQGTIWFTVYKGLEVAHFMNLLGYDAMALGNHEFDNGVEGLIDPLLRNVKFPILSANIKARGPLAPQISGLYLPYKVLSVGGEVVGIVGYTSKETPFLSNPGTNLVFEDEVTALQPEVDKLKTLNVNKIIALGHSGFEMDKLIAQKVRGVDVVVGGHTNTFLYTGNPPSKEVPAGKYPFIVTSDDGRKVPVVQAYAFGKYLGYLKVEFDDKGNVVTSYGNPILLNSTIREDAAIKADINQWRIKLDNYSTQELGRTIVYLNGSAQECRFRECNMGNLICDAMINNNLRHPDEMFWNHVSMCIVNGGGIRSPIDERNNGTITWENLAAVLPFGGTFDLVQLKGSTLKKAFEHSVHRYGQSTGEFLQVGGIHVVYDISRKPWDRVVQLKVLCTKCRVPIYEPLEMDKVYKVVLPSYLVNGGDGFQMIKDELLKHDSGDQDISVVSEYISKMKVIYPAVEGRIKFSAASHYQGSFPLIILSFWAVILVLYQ
In short: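 Purified recombinant rat enzyme in a radioactive assay with [3H]AMP as substrate at 5 μM (near Km). Compounds were screened first at 100 and 10 μM. Full concentration–response curves were run for potent compounds to obtain IC50. Inhibition mechanism: 10 substrate concentrations at three inhibitor concentrations, with velocity normalized to Vmax without inhibitor.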

SMILES	IC50
COc1cccc2cc(C(=O)Nc3ccc(S(N)(=O)=O)cc3)c(=O)oc12	16.6 µM
NS(=O)(=O)c1ccc(NC(=O)c2cc3cc(Cl)cc(Cl)c3oc2=O)cc1	74.8 µM
CCOc1ccc(C(=O)NC(=S)Nc2ccc(S(N)(=O)=O)cc2)cc1Cl	46.5 µM
Cc1oc(-c2ccc(Cl)cc2)cc1C(=O)Nc1ccc(S(N)(=O)=O)cc1	45.1 µM
Cc1c(NC(=O)c2ccc3c(c2)NC(=O)CO3)c(=O)n(-c2ccccc2)n1C	50.9 µM
NS(=O)(=O)c1ccc(N/N=C/c2cccc(O)c2)c([N+](=O)[O-])c1	18.4 µM

The next compounds have a lower IC50 than those just listed; values first:

IC50	SMILES
15.5 µM	NS(=O)(=O)c1cc(Cl)c(NC(=O)c2c(O)[nH]c3ccccc3c2=O)c(Cl)c1
9.46 µM	NS(=O)(=O)c1ccc(N/N=C/c2ccccc2O)c([N+](=O)[O-])c1
8.03 µM	NS(=O)(=O)c1ccc(N/N=C/c2ccc(O)cc2)c([N+](=O)[O-])c1
7.1 µM	O=C(NC(=S)Nc1ccc(S(=O)(=O)c2ccc(NC(=S)NC(=O)c3ccccc3)cc2)cc1)c1ccccc1
6.54 µM	NS(=O)(=O)c1ccc(N/N=C/c2c(O)ccc3ccccc23)c([N+](=O)[O-])c1
3.99 µM	NS(=O)(=O)c1ccc(N/N=C/c2cccc(Oc3ccccc3)c2)c([N+](=O)[O-])c1
